Mot1-301 SUMO: blocks SUMOylation pathway, rescuing yeast Mot1-301 growth. S. cerevisiae Mot1-301 growth rescue, ATP luminescence, 38.5C; percent above DMSO median, 100 means doubled. growth rescue, % at 18.8 µM. 320,000 tested, 1% active. AID 2716;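 active = every valid replicate shows activation above 250% relative to neutral control wells; inactive = the rest, any valid replicate at or below 250%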;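 note: OY570 slx delta 5 strain wells were the positive control but not used for scaling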
ASAP1 GAP inh: inhibitors of human ASAP1 ArfGAP activity. inhibition, % at 16.5 µM. Q9ULH1. ASAP1-stimulated ARF1 GTP hydrolysis, GDP FP detection. AID 624377. 360,000 tested, 0.19% active; in the data active = inhibition above about 25%;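 note: 0% = vehicle with enzyme and substrate and 100% = no enzyme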
APOBEC3G inh: blocks human APOBEC3G single-stranded DNA deamination. recombinant A3G, ssDNA deamination FAM/TAMRA fluorescence. inhibition, % at 20 µM. Q9HC16. 330,000 tested, 0.28% active;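 active = inhibition of at least 40% at 20 µM, with no more than 30% in the related APOBEC3A deaminase screen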;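 note: plate controls were DMSO wells with A3G for no effect and wells lacking A3G enzyme for full effect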
ARFGAP1 inhibitor: rat ARFGAP1 inhibition | Arfgap1-stimulated ARF1 GTP hydrolysis, GDP FP detection | inhibition, % at 16.5 µM | 360,000 tested, 0.26% active | AID 651572;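 active = inhibition above a per-plate limit, mean inhibition of low control wells plus 3 SD, cut at about 25% in these data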;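 note: 0% = DMSO wells with enzyme and 100% = wells lacking Arfgap1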
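System: truncated rat Arfgap1 GAP domain / Benchmarks: high control wells lacking Arfgap1, low control full reaction with DMSO / Times: compound-enzyme preincubation 20 min, reaction 120 min, detection 60 min, 25 °C / Repeats: one replicate per compound / Also added: human ARF1(Δ1-17)-GTP substrate / Measured by: Tracer-displacement fluorescence polarization with EDTA stop, 620/688 nm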
APOBEC3A inh: human APOBEC3A DNA deaminase inhibition | P31941 | recombinant A3A, FAM/TAMRA ssDNA deamination fluorescence | inhibition, % at 20 µM | 330,000 tested, 0.41% active | AID 493011;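 active = at least 40% inhibition at 20 µM here, with at most 30% in a related deaminase screen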;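 note: plate controls were A3A with DMSO for no effect and wells lacking A3A enzyme for full effect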
Target sequence (P31941 whole entry, looked up): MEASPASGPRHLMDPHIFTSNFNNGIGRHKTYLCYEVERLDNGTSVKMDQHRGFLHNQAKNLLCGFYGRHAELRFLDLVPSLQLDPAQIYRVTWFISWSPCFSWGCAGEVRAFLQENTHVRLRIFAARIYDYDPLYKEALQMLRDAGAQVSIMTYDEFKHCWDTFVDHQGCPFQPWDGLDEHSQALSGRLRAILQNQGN
Statin myotox sup: suppressors of simvastatin-induced myotoxicity in C2C12 myotubes | ATP luminescence, 48 h; scaled: DMSO 0, geranylgeraniol control 100 | 330,000 tested, 0.78% active | AID 602340 | rescue of ATP level, % at 7.49 µM;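 active = mean ATP rescue above about 67%, or every replicate alone reaching that limit, limit read from the data, passing the limit was not always enough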;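 note: myotubes were challenged with 10 µM simvastatin during compound exposure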
ARFGAP1 inh conf: confirmation of rat ARFGAP1 inhibitors; shares compounds with ARFGAP1 inhibitor; ARFGAP1-stimulated ARF1 GTP hydrolysis, GDP tracer FP; inhibition, % at 16.5 µM; 890 tested, 30% active; AID 651608;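 active = average inhibition over triplicates above the hit cutoff set in the earlier primary screen, cut at about 25% in these data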;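 note: 0% = Arfgap1 plus ARF1-GTP with DMSO and 100% = wells lacking Arfgap1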
Target sequence (Q62848 whole entry, looked up): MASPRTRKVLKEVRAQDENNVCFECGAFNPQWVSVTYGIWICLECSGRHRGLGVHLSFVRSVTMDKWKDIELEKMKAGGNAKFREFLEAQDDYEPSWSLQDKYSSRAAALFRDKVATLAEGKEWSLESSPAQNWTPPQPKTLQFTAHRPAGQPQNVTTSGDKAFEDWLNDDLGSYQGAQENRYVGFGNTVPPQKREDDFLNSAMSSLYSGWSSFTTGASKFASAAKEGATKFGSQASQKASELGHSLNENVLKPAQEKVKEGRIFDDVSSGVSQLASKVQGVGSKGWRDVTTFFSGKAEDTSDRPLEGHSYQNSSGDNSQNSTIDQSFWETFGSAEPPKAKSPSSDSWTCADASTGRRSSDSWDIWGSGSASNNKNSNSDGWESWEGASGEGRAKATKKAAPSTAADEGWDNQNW
Active calls of the source: *; x = no result given. A selection: hits, their analogues and other compounds. The true share with any hit is near 2.1%.

SMILES	Mot1-301 SUMO	ASAP1 GAP inh	APOBEC3G inh	ARFGAP1 inhibitor	APOBEC3A inh	Statin myotox sup	ARFGAP1 inh conf
CC(C)NC(=O)N(C)C[C@H]1Oc2ncc(-c3cncnc3)cc2C(=O)N([C@@H](C)CO)C[C@@H]1C	x	x	x	x	x	2	x
CCOC(=O)c1ccc(NC(=S)N(CCCN2CCCC2)Cc2cccs2)cc1	-13	1	-1	25*	-3	-5	-3
Cc1cccc(N2C(=O)C(Oc3ccc(Cl)cc3Cl)C2C(=O)O)c1C (centres undefined)	3	3	-6	25*	-2	x	-7
O=C(Nc1ccc(CN2CCOCC2)cc1)c1ccc(-c2cccc(Cl)c2)o1	x	14	-5	32*	-4	6	27*
C/C(=N\N1C(=O)c2ccccc2NC1c1ccccc1)c1ccccc1O (centres undefined)	109	-7	-19	27*	-7	4	-1
CCNC(=O)C[C@@H]1CC[C@H]2[C@H](COc3ccc(NC(=O)C4CCOCC4)cc3C(=O)N2C)O1	x	x	x	x	x	4	x
O=C(c1ccc2c(c1)OCO2)N1C[C@H]2[C@@H](c3ccccc31)[C@H](CO)N2Cc1cccnc1	x	x	x	x	x	-29	x
O=C(O)c1cc(-c2ccc3c(c2)OCCO3)n[nH]1	3	2	-3	6	2	-4	x
COc1ccc(S(=O)(=O)Nc2ccc3c(c2)C(=O)N([C@H](C)CO)C[C@@H](C)[C@H](CN(C)Cc2ccc4c(c2)OCO4)OCCCC[C@H](C)O3)cc1	x	x	x	x	x	-283	x
COc1ccc(C(=O)n2nc(-c3ccco3)nc2N)cc1	5	-1	2	11	2	-7	x
O=C(CCc1c[nH]c2ccccc12)Nc1ccc(Nc2ccccc2)cc1	x	7	x	27*	x	x	22
COC(=O)[C@H]1[C@H]2C[C@@H]3c4[nH]c5cc(OC)ccc5c4CCN3C[C@H]2C[C@@H](OC(=O)c2cc(OC)c(OC)c(OC)c2)[C@@H]1OC	351*	6	-6	28*	-1	8	3
Cc1nc(Nc2cccc(Cl)c2)c2oc3ccccc3c2n1	-7	15	-6	18	0	-6	x
CCOc1ccc(Br)cc1S(=O)(=O)N1CCCN(C)CC1	12	8	0	-3	1	-1	x
CN1c2ccc(Br)cc2[C@@H]2[C@@H](CCN2C(=O)C2CCOCC2)[C@H]1CO	x	x	x	x	x	-20	x
Brc1ccc(-c2noc3c2-c2nc(-c4ccccc4)sc2CC3)cc1	-9	15	-4	27*	-2	6	-1
CCS(=O)(=O)NCC[C@H]1CC[C@H](NS(=O)(=O)c2cccc(F)c2)[C@H](CO)O1	x	x	x	x	x	-4	x
Cc1ccc(-c2csc(C3=C(O)CN(NC(=O)c4ccc([N+](=O)[O-])cc4)C3=N)n2)cc1	-17	14	6	28*	8	1	31*
CO[C@H]1CN(C)C(=O)c2cc(NC(=O)C3CCC3)ccc2OC[C@@H](C)N(C(=O)NC(C)C)C[C@H]1C	x	x	x	x	x	2	x
COc1cccc(C(=O)Cn2c(Br)nc3c2c(=O)n(C)c(=O)n3C)c1	-17	0	-1	28*	3	1	5
CCN1CCN(c2ccc(S(=O)(=O)N3CCCCC3)cc2NC(=O)/C=C/c2ccc(OC)c(OC)c2)CC1	-11	19	30	30*	73	22	45*
Cc1noc(C)c1S(=O)(=O)Nc1ccc2c(c1)C(=O)N([C@@H](C)CO)C[C@@H](C)[C@@H](CN(C)S(=O)(=O)c1ccc(F)cc1)O2	x	x	x	x	x	-5	x
C=C(C)Cn1c(CCn2c3ccccc3c3ccccc32)n[nH]c1=S	-2	14	-7	1	-3	x	x
CCNc1nc(NCc2ccccc2)nc(SCC(=O)Nc2ccccc2)n1	40	5	-7	27*	1	x	8
O=C(O)CCC(=O)Nc1cccc(C(=O)Nc2cccc(Cl)c2)c1	-2	4	-9	63*	-1	-3	0
SMILES	Mot1-301 SUMO	ASAP1 GAP inh	APOBEC3G inh	ARFGAP1 inhibitor	APOBEC3A inh	Statin myotox sup	ARFGAP1 inh conf
CN1/C(=C/C2CC(=O)NC2=O)C(C)(C)c2ccccc21 (centres undefined)	-15	0	1	31*	3	4	-5
CCCNC(=O)Nc1ccc2c(c1)OC[C@H](C)N(C(=O)C1CC1)C[C@@H](C)[C@@H](OC)CN(C)C2=O	x	x	x	x	x	2	x
CCOC(=O)Cc1csc(NC(=O)CSc2ncnc3c2cnn3-c2ccccc2Cl)n1	x	0	x	35*	x	-6	1
CNC(=O)c1c(NC(=O)c2ccc(S(=O)(=O)N3CC(C)OC(C)C3)cc2)sc2c1CCN(C(C)C)C2 (centres undefined)	7	1	-10	26*	-5	-1	3
CC1CC(C)CN(S(=O)(=O)CC23CCC(CC2=O)C3(C)C)C1 (centres undefined)	-29	-6	2	25*	-5	-7	-9
C[C@H](CO)N1C[C@H](C)[C@@H](CN(C)Cc2ccc(C(F)(F)F)cc2)OCCCC[C@H](C)Oc2ccc(NS(=O)(=O)c3cccs3)cc2C1=O	x	x	x	x	x	-62	x
O=C(c1ccccc1Cc1ccccc1)N1CCN(S(=O)(=O)c2ccccc2F)CC1	-19	10	-4	7	-1	6	x
Cc1cccc(-c2n[nH]nc2C2=CC(=O)CC(C)(C)C2)c1	x	-2	x	42*	x	-6	-3
O=C(Cn1cncn1)NCc1ccccc1Br	-6	-3	3	1	4	-6	x
OC(c1ccc(-c2ccccc2)cc1)c1ncc(-c2ccc(C(F)(F)F)cc2)[nH]1 (centres undefined)	x	7	x	39*	x	x	22
CN(C)CC(=O)N[C@@H]1CC[C@H](CCn2cc(C3CC3)nn2)O[C@@H]1CO	x	x	x	x	x	0	x
C[C@@H]1CN([C@H](C)CO)C(=O)c2cc(NC(=O)Nc3ccccc3)ccc2O[C@H]1CN(C)Cc1ccccc1	x	x	x	x	x	-57	x
COc1cc(O)c(CC=C(C)C)c(O)c1C(=O)CCc1ccc(O)cc1	113	16	-3	29*	-4	4	29*
Cc1ccc([C@@H]2CC=C(C(=O)O)[C@H](c3ccc(Cl)cc3)N2S(=O)(=O)c2ccc(C)cc2)cc1	4	2	-1	-17	4	-18	x
O=C(C[C@@H]1C[C@H]2c3cc(NC(=O)C4CCC4)ccc3O[C@H]2[C@@H](CO)O1)NCc1ccc(Cl)cc1	x	x	x	x	x	4	x
COc1ccc(-c2cc(-c3ccccc3O)[nH]n2)cc1OC	26	19	-1	14	1	0	x
CC(C)Cc1ccc(C(C)NC(=O)Cc2ccc(S(=O)(=O)N3CCOCC3)s2)cc1 (centres undefined)	-14	1	-8	25*	-1	-20	4
CC(Nc1nc(N2CCNCC2)nc2ccccc12)c1ccccc1 (centres undefined)	-5	-10	1	26*	5	x	8
Cc1ccc(-c2ccc(S(=O)(=O)NCC3CCCO3)cc2)cc1 (centres undefined)	35	11	-8	-3	-2	x	x

Screens from PubChem.
